From ChEMBL document CHEMBL1152323, “Polyoxygenated methyl cyclohexanoids from a terrestrial ampelomyces fungus” (J Nat Prod, 2009)
≈ marks a conversion by molar mass, not a printed value. Calls of active or inactive are those of the source. The calls are words filed in the database; no cut-off is given here.

Tests used:
Prunus dulcis = test: Inhibition of almond beta glucosidase at 10 uM
Penicillium decumbens = test: Inhibition of Penicillium decumbens alpha-rhamnosidase at 10 mM
[1] = Inhibition of Saccharomyces cerevisiae alpha glucosidase
Summary of the method: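 Baker's yeast α-glucosidase (0.2 U/mL solution) in 0.2 M phosphate buffer pH 6.8 was preincubated with compound at 37 °C for 30 min. 2.5 mM p-nitrophenyl α-D-glucopyranoside solution was then added and the mixture incubated 5 min at 37 °C. The reaction was stopped with 0.1 M Na₂CO₃ and A405 read before and after reaction. Percent inhibition was taken against a buffer-only control, with acarbose as positive control, giving IC50 in mM ± SD.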

Escherichia coli = test: Antimicrobial activity against Escherichia coli by almar blue assay; assay type: functional
Summary of the method: (§1)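 Microplate Alamar Blue broth assay: bacteria at 2 × 10⁵ cfu/mL in MHB with 8% Alamar Blue; serial 2-fold compound dilutions in DMSO added (2 µL to 78 µL culture); ceftazidime reference; incubated at 32 °C until growth controls turned pink; fluorescence ex 530/em 590 nm; % inhibition, triplicate averaged; MIC50 and MIC90 interpolated from concentration–inhibition curves.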

Staphylococcus aureus = test: Antimicrobial activity against Staphylococcus aureus by almar blue assay; assay type: functional
Summary of the method: as §1

Pseudomonas aeruginosa = test: Antimicrobial activity against Pseudomonas aeruginosa by almar blue assay; assay type: functional
Summary of the method: as §1

Proteus vulgaris = test: Antimicrobial activity against Proteus vulgaris by almar blue assay; assay type: functional
Summary of the method: as §1

| Activity (Prunus dulcis) | Activity (Penicillium decumbens) | IC50 [1] [mM] | Structure (SMILES) | MIC50 (Escherichia coli) [µM] | MIC90 (Escherichia coli) [µM] | MIC50 (Staphylococcus aureus) [µM] | MIC90 (Staphylococcus aureus) [µM] | MIC50 (Pseudomonas aeruginosa) [µM] | MIC90 (Pseudomonas aeruginosa) [µM] | MIC50 (Proteus vulgaris) [µM] | MIC90 (Proteus vulgaris) [µM] |
| --- | --- | --- | --- | --- | --- | --- | --- | --- | --- | --- | --- |
| inactive | inactive | > 10 | C[C@H]1C[C@@H](O)[C@@H](O)C[C@@H]1O (relative stereo) [AMPELOMIN F] | – | – | – | – | – | – | – | – |
| inactive | inactive | 5.93 | C[C@H]1C[C@H](O)[C@H](O)C[C@@H]1O (relative stereo) [AMPELOMIN E] | – | – | – | – | – | – | – | – |
| inactive | inactive | 1.74 | Cc1cccc(O)c1C(=O)O[C@H]1[C@H](O)[C@@H](O)[C@@H](C)C[C@@H]1O (relative stereo) [AMPELOMIN G] | – | – | – | – | – | – | – | – |

Further lines, the compound ahead of its results:

| Structure (SMILES) | Activity (Prunus dulcis) | Activity (Penicillium decumbens) | IC50 [1] [mM] | MIC50 (Escherichia coli) [µM] | MIC90 (Escherichia coli) [µM] | MIC50 (Staphylococcus aureus) [µM] | MIC90 (Staphylococcus aureus) [µM] | MIC50 (Pseudomonas aeruginosa) [µM] | MIC90 (Pseudomonas aeruginosa) [µM] | MIC50 (Proteus vulgaris) [µM] | MIC90 (Proteus vulgaris) [µM] |
| --- | --- | --- | --- | --- | --- | --- | --- | --- | --- | --- | --- |
| C[C@H]1C[C@H](O)[C@@H]2O[C@@H]2[C@H]1O (relative stereo) [AMPELOMIN B] | inactive | inactive | > 10 | – | – | – | – | – | – | – | – |
| C[C@H]1C[C@@H](O)C=CC1=O [AMPELOMIN A] | inactive | inactive | 3.59 | 89.9 (≈ 11.3 µg/mL) | 265 (≈ 33.4 µg/mL) | 54.9 (≈ 6.93 µg/mL) | 234 (≈ 29.5 µg/mL) | 63.5 (≈ 8.01 µg/mL) | 1020 (≈ 128 µg/mL) | 51.6 (≈ 6.51 µg/mL) | 202 (≈ 25.5 µg/mL) |
| C[C@H]1O[C@H](O[C@H]2[C@H](O)[C@@H](O)[C@@H](O[C@H]3[C@H](O)[C@@H](O)C(O)O[C@@H]3CO)O[C@@H]2CO)[C@H](O)[C@@H](O)[C@@H]1N[C@H]1C=C(CO)[C@@H](O)[C@H](O)[C@H]1O (stereo partly drawn) [ACARBOSE] | – | – | 0.03 | – | – | – | – | – | – | – | – |
| C[C@H]1C[C@H](O)[C@H](O)C[C@H]1O (relative stereo) [AMPELOMIN D] | inactive | inactive | > 10 | – | – | – | – | – | – | – | – |
| C[C@H]1C[C@H](O)[C@@H](O)C[C@H]1O (relative stereo) [AMPELOMIN C] | inactive | inactive | 6.12 | – | – | – | – | – | – | – | – |
| CC(C)(O/N=C(\C(=O)N[C@@H]1C(=O)N2C(C(=O)[O-])=C(C[n+]3ccccc3)CS[C@H]12)c1csc(N)n1)C(=O)O [CEFTAZIDIME] | – | – | – | 0.37 (≈ 0.202 µg/mL) | 0.46 (≈ 0.251 µg/mL) | 3.11 (≈ 1.7 µg/mL) | 14.7 (≈ 8.01 µg/mL) | 0.73 (≈ 0.399 µg/mL) | 3.94 (≈ 2.15 µg/mL) | 0.18 (≈ 0.0984 µg/mL) | 0.21 (≈ 0.115 µg/mL) |
